aDG glyco up: increases alpha dystroglycan glycosylation | Pro5-aDG cells, alpha-DG glycosylation AlphaScreen (IIH6); 0% Pro5, 100% B10-LARGE cell signal | activation, % at 10 µM | 360,000 tested, 0.22% active | AID 624168;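 active = activation of at least 8% versus controls, or a plate z-score of at least 8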;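 also: Pro5 are CHO cells carrying HIG-tagged alpha-DG that lacks glycosylation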
CSN inh: blocks human CSN-mediated cullin deneddylation. AID 651999. 360,000 tested, 0.38% active. Purified CSN, SCF-Nedd8-OG deneddylation, fluorescence polarization. inhibition, % at 12.5 µM;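 active = pattern-corrected inhibition above about 35%, with an unprinted fluorescence ratio check between 0.5 and 1.5, limit read from the data, passing the limit was not always enough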;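 also: 0% = enzyme with substrate and 100% = substrate without enzyme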
Target sequence (Q92905 whole entry, looked up, one chain of several): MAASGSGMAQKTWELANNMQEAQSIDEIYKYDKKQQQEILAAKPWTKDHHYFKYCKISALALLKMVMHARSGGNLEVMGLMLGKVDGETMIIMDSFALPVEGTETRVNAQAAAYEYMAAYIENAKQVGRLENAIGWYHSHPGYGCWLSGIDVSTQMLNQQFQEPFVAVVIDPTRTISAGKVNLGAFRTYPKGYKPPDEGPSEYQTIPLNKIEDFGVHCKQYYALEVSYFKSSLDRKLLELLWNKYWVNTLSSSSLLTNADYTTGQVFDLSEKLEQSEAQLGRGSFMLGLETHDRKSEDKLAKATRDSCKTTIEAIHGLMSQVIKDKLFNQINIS
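assay system = purified human Csn5 enzyme expressed in HEK293T cells | amount = 0.24 nM enzyme | buffer or medium = Tris/NaCl/DTT buffer, pH 7.5 | reagent = 10 nM SCFSkp2-Nedd8OG | compound = one concentration, 12.5 µM, 0.25% DMSO | times = 90 min reaction at room temperature | signal = FP | read-out basis = % inhibition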
XiGFP reactiv: X-chromosome reactivation activator; activation, % at 7.58 µM; XiGFP mouse fibroblasts, % GFP-positive cells imaging, 3 d; cells co-treated with 5-aza-dC sensitizer; scaled so ellipticine positive control = 100%; 360,000 tested, 0.055% active;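 active = mean normalized replicate activation at least 10% and every replicate at or above 10%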;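 also: 0% = median of on-plate neutral control wells and 100% = ellipticine 6 µM median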
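Assay system – SV40-immortalized XiGFP fibroblast cells, line 68-5-11 · Buffer or medium – DMEM supplemented with 5-aza-dC as sensitizing agent · Dosing – one concentration, pinned · Benchmarks – positive control ellipticine, 6 µM final · Times – 3 days compound exposure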
HNF4A DNA FP: change in binding of human HNF4 alpha to DNA; P41235; HNF4a-FITC DNA binding, fluorescence polarization, 1 h; activity change, % at 10 µM; 360,000 tested, 0.3% active; in the data active = activity change above about 30%, passing the limit was not always enough
Rpn11 inh: Rpn11 (human) deubiquitinase inhibition. O00487. human 26S proteasome, Ub4-pepOG fluorescence polarization; 20S core pre-blocked with epoxomicin. inhibition, % at 20 µM. 360,000 tested, 0.59% active;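 active = inhibition at 20 µM, scaled to each plate's controls, above about 33%, limit read from the data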
Target sequence (O00487 whole entry, looked up): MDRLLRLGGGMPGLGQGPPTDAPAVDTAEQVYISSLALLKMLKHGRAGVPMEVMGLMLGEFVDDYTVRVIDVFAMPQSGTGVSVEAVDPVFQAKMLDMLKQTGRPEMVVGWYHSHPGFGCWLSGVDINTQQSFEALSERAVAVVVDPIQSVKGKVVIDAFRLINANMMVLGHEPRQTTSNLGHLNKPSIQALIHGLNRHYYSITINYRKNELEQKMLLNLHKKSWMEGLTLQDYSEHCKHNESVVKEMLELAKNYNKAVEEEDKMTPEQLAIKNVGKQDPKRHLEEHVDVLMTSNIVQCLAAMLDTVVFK
TPT1 inh: C. albicans TPT1 enzyme inhibition. recombinant caTPT1, FP RNA substrate dephosphorylation. AID 1962. inhibition, % at 5 µM. 300,000 tested, 0.81% active;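 active = inhibition above the mean of all tested compounds plus 3 SD, set per screening campaign, cut at about 24% in these data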;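 also: plate controls were DMSO alone for no effect and ferristatin control at 100 nM for full effect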
Rpn11 inh conf: confirmation of human proteasome Rpn11 inhibitors | shares compounds with Rpn11 inh | purified human 26S proteasome, Ub4-pepOG fluorescence polarization; proteasome pretreated with epoxomicin | inhibition, % at 20 µM | 1,900 tested, 29% active | AID 602318
MMP-2 inh: blocks human MMP-2, flagging nonselective RPN11 hits; shares compounds with Rpn11 inh; recombinant MMP-2, FRET peptide cleavage fluorescence; inhibition, % at 20 µM; 1,900 tested, 4% active; AID 602330;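 also: human MMP-2 activated beforehand with APMA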
Thrombin FP: thrombin (bovine) inhibition counter-screen | 1,900 tested, 13% active | AID 602333 | bovine thrombin cleavage of Ub4-pepOG, fluorescence polarization | shares compounds with Rpn11 inh | inhibition, % at 20 µM;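 active = mean inhibition at least 40% at 20 µM, or signal 3 deviations below plate average, so some actives read negative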;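 also: plate controls were thrombin with DMSO for no effect and buffer wells lacking thrombin for full effect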
* marks the source's active call; other numbers are inactive results. An excerpt weighted towards active compounds, which were near 1.3% of everything screened. Rule as the data show it, unless noted: active = inhibition above about 40%; inactive = the rest.

`CCOC(=O)c1c(C)[nH]c(C(=O)OCC(=O)N(CC)c2c(N)n(Cc3ccccc3)c(=O)[nH]c2=O)c1C` gave aDG glyco up 0, CSN inh 2, XiGFP reactiv 0, HNF4A DNA FP 4 and Rpn11 inh 8.
O=C(Nc1nc2ccsc2c(=O)s1)c1ccc(F)cc1 was read as aDG glyco up 0, CSN inh 20, XiGFP reactiv 0, HNF4A DNA FP 4, Rpn11 inh 43*, TPT1 inh -1, Rpn11 inh conf 35, MMP-2 inh -32 and Thrombin FP -16.
`Cc1ccc(/C=C2\SC(=S)N(CCC(=O)NNC(=O)c3ccncc3)C2=O)cc1` gave aDG glyco up 0, CSN inh 6, XiGFP reactiv 0, HNF4A DNA FP 14, Rpn11 inh 44*, TPT1 inh 6, Rpn11 inh conf 10, MMP-2 inh -28 and Thrombin FP 12.
`O=C(NC12CC3CC(CC(C3)C1)C2)N1CCC(O)CC1` gave aDG glyco up 0, CSN inh 0, HNF4A DNA FP 16, Rpn11 inh 111*, TPT1 inh -6, Rpn11 inh conf -18, MMP-2 inh -55 and Thrombin FP -14.
CCN(CC)c1ccc(C=Nc2ccccc2)c(O)c1 was read as aDG glyco up 0, CSN inh 1, HNF4A DNA FP 10, Rpn11 inh 6 and TPT1 inh 14.
For CCC(=O)NC(c1cccs1)c1cc([N+](=O)[O-])c2cccnc2c1O (stereo unspecified) the results were aDG glyco up 0, CSN inh -7, XiGFP reactiv 0, HNF4A DNA FP -2, Rpn11 inh 40*, TPT1 inh 0, Rpn11 inh conf 48*, MMP-2 inh 27 and Thrombin FP -20.
`COc1cc(/C=N/NC(=O)c2cc3ccccc3cc2O)ccc1OCCN1CCCCC1` gave aDG glyco up 0, CSN inh 6, XiGFP reactiv 0, HNF4A DNA FP 13, Rpn11 inh 64*, TPT1 inh 19, Rpn11 inh conf 27, MMP-2 inh -5 and Thrombin FP -3.
For COc1ccccc1NC(=O)CCc1nc2sc3c(c2c(=O)[nH]1)CCCC3 the results were aDG glyco up 0, CSN inh 18, XiGFP reactiv 0, HNF4A DNA FP 14, Rpn11 inh 44*, TPT1 inh 21, Rpn11 inh conf 67*, MMP-2 inh -27 and Thrombin FP 27.
Screening O=C(N/N=C/c1ccc(F)cc1)c1cc(-c2ccc3c(c2)OCO3)n[nH]1 returned aDG glyco up 0, CSN inh 5, XiGFP reactiv 0, HNF4A DNA FP 3, Rpn11 inh 25 and TPT1 inh -2.
For COc1ccc(NC(=O)Nc2ccc3c(c2)CC(=O)N([C@H](C)CO)C[C@@H](C)[C@@H](CN(C)C(=O)Nc2ccc(F)cc2)O3)cc1 the results were XiGFP reactiv 0.
Screening NC(=S)N/N=C\c1c2ccccc2cc2ccccc12 returned aDG glyco up 0, CSN inh 2, XiGFP reactiv 0, HNF4A DNA FP -3, Rpn11 inh 2 and TPT1 inh 15.
`CCn1nc(CC(=O)O)c2ccccc2c1=O` gave aDG glyco up 0, CSN inh 1, XiGFP reactiv 0, HNF4A DNA FP 22, Rpn11 inh 47*, TPT1 inh -5, Rpn11 inh conf -1, MMP-2 inh -33 and Thrombin FP -12.
For COc1cccc2c1C(=O)c1c(O)c3c(c(O)c1C2=O)C[C@@](O)(C(=O)CO)C[C@@H]3OC1CC(N)C(O)C(C)O1 (stereo partly specified) the results were aDG glyco up -1, CSN inh -73, XiGFP reactiv 2, HNF4A DNA FP -41 and Rpn11 inh -68.
For CCCCCCCC(=O)NNC(=O)Cc1ccccc1 the results were aDG glyco up 0, CSN inh -3, HNF4A DNA FP 2, Rpn11 inh -1 and TPT1 inh -1.
`CC(C)c1ccc(NC(=O)COc2nnc(-c3cccs3)c(-c3cccs3)n2)cc1` gave aDG glyco up 0, CSN inh -2, HNF4A DNA FP 2, Rpn11 inh 32*, TPT1 inh 0, Rpn11 inh conf 15, MMP-2 inh 18 and Thrombin FP -1.
For Cc1ccc(-n2cccc2/C=C2/C(=N)N3C(=NC2=O)SN=C3S(C)(=O)=O)cc1 the results were aDG glyco up 1, CSN inh 25, XiGFP reactiv 0, HNF4A DNA FP 9, Rpn11 inh 61*, TPT1 inh 17, Rpn11 inh conf 63*, MMP-2 inh -1 and Thrombin FP 29.
Screening Cc1cc2c(=O)n(Cc3ccco3)c(SCC(=O)c3ccc(Cl)s3)nc2s1 returned aDG glyco up 1, CSN inh -2, HNF4A DNA FP -3, Rpn11 inh 40*, TPT1 inh 2, Rpn11 inh conf -10, MMP-2 inh -46 and Thrombin FP -6.
For CC(=O)NN1C(=O)/C(=C\c2ccc(Br)o2)SC1=S the results were aDG glyco up 0, CSN inh 33, XiGFP reactiv 1, HNF4A DNA FP 95, Rpn11 inh 50*, TPT1 inh 5, Rpn11 inh conf 12, MMP-2 inh -20 and Thrombin FP 18.
Screening O=C(C[C@H]1C=C[C@H](NC(=O)Nc2ccc3c(c2)OCO3)[C@@H](CO)O1)NCc1ccc(F)cc1 returned XiGFP reactiv 0.
`CN(C)C(=O)c1ccc(-c2ccc([C@@H]3[C@@H](CO)N4C(=O)CN(C(=O)CC5CC5)C[C@@H]34)cc2)cc1` gave XiGFP reactiv 0.
`CO[C@@H]1CN(C)C(=O)c2ccc(NC(=O)Cc3ccccc3)cc2OC[C@H](C)N(C(=O)c2ccccc2F)C[C@@H]1C` gave XiGFP reactiv 0.
C[C@@H]1CN([C@H](C)CO)S(=O)(=O)c2ccc(C#CC3(O)CCCC3)cc2O[C@H]1CN(C)C(=O)Cc1cccnc1 was read as XiGFP reactiv -1.
